Screening data deposited in PubChem BioAssay by several laboratories.
PAD4 FP inh: blocks human protein arginine deiminase 4; recombinant PAD4, RCA probe fluorescence polarization; inhibition, % at 6.36 µM; 330,000 compounds, 0.41% hits; AID 485272;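 active = percent inhibition above a cutoff equal to the mean of all tested compounds plus 3 SD, cut at about 15% in these data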;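 also: 0% = PAD4 with RCA probe and DMSO and 100% = probe without PAD4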
Apaf1 inhib: human Apaf-1 inhibition | O14727 | 330,000 compounds, 0.71% hits | reconstituted apoptosome caspase-3 activity, DEVD-Rh110 fluorescence | inhibition, % at 20 µM; active = inhibition of at least 40% at 20 µM;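 also: plate controls were DMSO wells for no effect and DEVD-CHO caspase inhibitor wells for full effect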
Target sequence (O14727 whole entry, looked up): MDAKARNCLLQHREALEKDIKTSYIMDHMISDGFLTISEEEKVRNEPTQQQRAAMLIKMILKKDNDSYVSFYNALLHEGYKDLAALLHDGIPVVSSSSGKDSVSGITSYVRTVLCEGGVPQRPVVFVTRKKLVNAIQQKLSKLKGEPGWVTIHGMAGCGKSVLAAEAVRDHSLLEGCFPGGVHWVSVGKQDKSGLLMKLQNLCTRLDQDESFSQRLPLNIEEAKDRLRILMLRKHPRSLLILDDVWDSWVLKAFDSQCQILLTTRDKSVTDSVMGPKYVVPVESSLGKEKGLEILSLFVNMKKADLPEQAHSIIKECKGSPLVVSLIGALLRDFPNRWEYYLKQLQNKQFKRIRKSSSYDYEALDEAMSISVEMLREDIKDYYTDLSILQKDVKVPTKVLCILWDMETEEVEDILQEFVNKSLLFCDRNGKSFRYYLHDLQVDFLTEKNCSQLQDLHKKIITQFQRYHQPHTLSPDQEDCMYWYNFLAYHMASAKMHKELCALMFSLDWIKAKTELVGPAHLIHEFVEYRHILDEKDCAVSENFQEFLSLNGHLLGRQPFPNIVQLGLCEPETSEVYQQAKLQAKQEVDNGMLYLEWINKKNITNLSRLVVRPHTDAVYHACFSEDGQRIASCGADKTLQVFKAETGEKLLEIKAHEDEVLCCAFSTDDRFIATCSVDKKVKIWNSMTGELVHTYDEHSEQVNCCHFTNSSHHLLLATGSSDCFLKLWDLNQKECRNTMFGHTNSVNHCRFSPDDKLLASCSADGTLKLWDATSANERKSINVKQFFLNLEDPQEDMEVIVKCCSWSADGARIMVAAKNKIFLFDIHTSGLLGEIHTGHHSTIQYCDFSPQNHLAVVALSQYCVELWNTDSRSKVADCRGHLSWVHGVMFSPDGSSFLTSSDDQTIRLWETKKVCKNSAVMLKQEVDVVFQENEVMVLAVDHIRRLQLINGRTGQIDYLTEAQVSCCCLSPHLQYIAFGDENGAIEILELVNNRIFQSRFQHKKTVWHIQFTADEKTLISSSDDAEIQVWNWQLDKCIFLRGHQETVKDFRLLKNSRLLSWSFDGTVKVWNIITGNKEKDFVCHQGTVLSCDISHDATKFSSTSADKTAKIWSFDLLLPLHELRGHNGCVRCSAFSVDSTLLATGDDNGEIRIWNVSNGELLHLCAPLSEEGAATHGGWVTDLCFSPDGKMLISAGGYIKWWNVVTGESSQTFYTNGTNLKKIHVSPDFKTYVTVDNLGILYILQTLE
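Material: reconstituted apoptosome with Apaf-1, cytochrome c, caspase-9, procaspase-3, dATP. Technique: Rh110 fluorescence intensity. Buffer or medium: pH 7.5 Hepes buffer with CHAPS, BSA, DTT. Times: 30 min plus 50 min, RT.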
PP5 inh: blocks human protein phosphatase 5 activity. inhibition, % at 6.7 µM. AID 1987. 320,000 compounds, 0.18% hits. purified PP5c, OMFP substrate fluorescence;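 active = inhibition above the campaign's mean inhibition across all tested compounds plus 3 SD, cut at about 9.5% in these data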;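 also: 0% = DMSO only and 100% = 100 µM cantharidin control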
UCH37 inh: blocks the human deubiquitinase UCH37; Q9Y5K5; purified proteasome/UCH37, Ub-AMC cleavage fluorescence; inhibition, % (concentration not given with the values); 330,000 compounds, 0.33% hits; AID 588478;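 active = mean inhibition over replicate wells above about 20%, limit read from the data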;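 also: 0% = compound-free wells with enzyme and 100% = wells lacking proteasome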
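Schedule: 30 min plus 25 min, room temperature / Material: human UCH37 within purified proteasomes / Technique: AMC fluorescence intensity at 355/460 nm / Buffer or medium: pH 7.4 Tris-HCl (50 mM) with ovalbumin, ATP-MgCl2, DTT / Controls: wells without proteasome as full block, compound-free enzyme plus substrate as uninhibited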
GSTO1 counter: blocks human GSTO1 in RBBP9 counter-screen; recombinant GSTO1, activity-based probe fluorescence polarization; inhibition, % at 5.96 µM; 300,000 compounds, 1.1% hits; AID 1974;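 active = inhibition above the campaign mean inhibition plus 3 SD, cut at about 35% in these data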;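 also: 0% = GSTO1-1 with DMSO and 100% = wells lacking GSTO1-1 enzyme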
CTSL1 counter: blocks F. hepatica cathepsin L1 in PFM18AAP counter-screen | AID 1906 | inhibition, % at 5.96 µM | recombinant F. hepatica cathepsin L1, Z-Leu-Arg-MCA fluorescence | 300,000 compounds, 0.49% hits;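 active = inhibition above the mean of all tested compounds plus 3 SD, set per screening campaign, cut at about 17% in these data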;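 also: 0% = plate median of test compound wells and 100% = 1 µM Z-Phe-Ala-diazomethylketone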
PAD4 FP conf: PAD4 (human) inhibition, confirmed | inhibition, % at 6.36 µM | AID 488796 | recombinant PAD4, RCA probe fluorescence polarization | shares compounds with PAD4 FP inh | 1,200 compounds, 28% hits;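 active = mean inhibition across replicates above the hit cutoff set by the earlier primary screen, cut at about 15% in these data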;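 also: inhibitors block active-site labeling by the probe so polarization falls; 0% = PAD4 with probe and DMSO and 100% = probe without PAD4 enzyme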
* = called active by the depositor; . = no result given. This is a sample that favours compounds with a hit; in the whole collection about 2% have one here.

SMILES	PAD4 FP inh	Apaf1 inhib	PP5 inh	UCH37 inh	GSTO1 counter	CTSL1 counter	PAD4 FP conf
CCN(CC)c1ccc(C=NNC(=O)c2cc(C)nc3ccccc23)cc1	.	.	.	10	.	.	.
CCCC(=O)N(Cc1cc(=O)[nH]c2ccccc12)c1cccc(C)c1	22*	19	0	1	-5	2	49*
O=C(O)c1ccccc1C1=Nc2ccc(O)cc2Oc2cc(O)ccc21	26*	-5	-1	12	17	4	35*
CC(=NNC(=O)C(C)Oc1ccc([N+](=O)[O-])cc1)c1ccccn1 (configuration not stated)	.	.	.	1	.	.	.
c1ccc2[nH]c(CCCc3nc4ccccc4[nH]3)nc2c1	0	7	2	5	8	-1	.
CCC(=O)N(Cc1cc(=O)[nH]c2ccccc12)c1ccc(C)cc1	15*	-3	1	2	-17	1	0
COc1ccc(-c2noc3c2-c2nc(-c4ccc(Br)cc4)sc2CC3)cc1	102*	9	0	-8	5	0	2
CC(=O)c1cccc(NC(=S)NC2CCCCC2)c1	33*	16	0	4	24	2	7
CCOC(=O)c1c(N2C(=O)CC(Sc3ccccc3C(=O)O)C2=O)sc(C)c1C (configuration not stated)	17*	-17	-2	2	4	-2	15
COc1ccc(C(=O)NN=Cc2cccc3cccnc23)cc1	.	.	.	5	.	.	.
COCCNC(=O)C(c1ccncc1)N(C(=O)Cn1nnc2ccccc21)c1ccc(OC)cc1 (configuration not stated)	16*	-6	-1	1	15	-2	19*
Cc1nc(C)c(-c2ccnc(/N=C/NO)n2)s1	-5	-15	0	.	6	4	.
Cc1no[n+]([O-])c1COc1cccc(/C=N/Nc2nncn2N)c1	32*	-14	1	.	18	5	5
COC(=O)c1[nH]c(=O)c2ccccc2c1O	31*	91*	2	-17	30	3	-14
COCCn1c(C)c(C)c(S(=O)(=O)c2ccccc2)c1N	28*	13	1	4	13	-7	-3
O=S(=O)(c1cccs1)N1CN(Cc2ccco2)c2nc3ccccc3nc21	77*	7	-1	-1	37*	4	4
O=c1oc2ccc(NS(=O)(=O)c3cccc4cccnc34)cc2s1	36*	4	2	2	31	-2	23*
CCOC(=O)/C(C#N)=C1/C=CN(c2ccc(C)cc2)C=N1	5	-4	2	11	-3	1	.
O=C(Nc1nc(-c2ccc(S(=O)(=O)N3CCOCC3)cc2)cs1)c1ccccc1	15*	17	1	0	-14	3	19*
O=C1CC(Nc2ccc(N3CCOCC3)cc2)C(=O)N1c1ccccc1F (configuration not stated)	16*	1	4	7	5	4	9
Cc1cccc(NC(=S)Nc2ccc(N3CCOCC3)cc2)c1C	23*	3	2	1	6	-3	3
Cc1ccc(P(=O)(CSC(=N)N)c2ccc(C)cc2)cc1	24*	-18	0	2	5	15	18*
N#Cc1cccc(NS(=O)(=O)c2ccccc2Cl)c1	22*	-1	-1	3	.	.	1
O=C(O)c1cccc(S(=O)(=O)Nc2ccc3oc(=O)sc3c2)c1	36*	-3	2	.	16	1	13
Cc1cccc(NC(=O)CSCc2cc(=O)n3nc(C4CC4)sc3n2)c1	-1	-11	0	6	1	-1	.
O=C1C(c2c(O)[nH]c3ccccc23)=Nc2ccccc21	-7	-18	0	3	3	2	.
Cn1c(SCC(=O)N/N=C/C=C/c2ccco2)nc2ccccc21	52*	5	3	.	8	1	2
COc1ccc(C=NNC(=O)c2ccn[nH]2)cc1CSc1ccccn1	.	.	.	4	.	.	.
CCOC(=O)C1(Cc2cccc(OC)c2)CCN(Cc2cccc(OC)c2O)CC1	-1	17	1	4	-3	-2	.
Cc1ccc(S(=O)(=O)NN=Cc2cn(-c3ccccc3)nc2-c2ccccc2)cc1	.	.	.	4	.	.	.
